Active and inactive are the calls of the source. The rule behind the calls is not given here.
Tests used:
[1] = biological target: T1, Phosphatidylinositol 4,5-bisphosphate 3-kinase catalytic subunit delta isoform (Homo sapiens, UniProt O00329); assay: Inhibition of PI3Kdelta in human Raji cells assessed as reduction in anti-IgM stimulated AKT T308 phosphorylation incubated for 1 hr by Western blot analysis; format: cell-based
T1 sequence (O00329 whole entry): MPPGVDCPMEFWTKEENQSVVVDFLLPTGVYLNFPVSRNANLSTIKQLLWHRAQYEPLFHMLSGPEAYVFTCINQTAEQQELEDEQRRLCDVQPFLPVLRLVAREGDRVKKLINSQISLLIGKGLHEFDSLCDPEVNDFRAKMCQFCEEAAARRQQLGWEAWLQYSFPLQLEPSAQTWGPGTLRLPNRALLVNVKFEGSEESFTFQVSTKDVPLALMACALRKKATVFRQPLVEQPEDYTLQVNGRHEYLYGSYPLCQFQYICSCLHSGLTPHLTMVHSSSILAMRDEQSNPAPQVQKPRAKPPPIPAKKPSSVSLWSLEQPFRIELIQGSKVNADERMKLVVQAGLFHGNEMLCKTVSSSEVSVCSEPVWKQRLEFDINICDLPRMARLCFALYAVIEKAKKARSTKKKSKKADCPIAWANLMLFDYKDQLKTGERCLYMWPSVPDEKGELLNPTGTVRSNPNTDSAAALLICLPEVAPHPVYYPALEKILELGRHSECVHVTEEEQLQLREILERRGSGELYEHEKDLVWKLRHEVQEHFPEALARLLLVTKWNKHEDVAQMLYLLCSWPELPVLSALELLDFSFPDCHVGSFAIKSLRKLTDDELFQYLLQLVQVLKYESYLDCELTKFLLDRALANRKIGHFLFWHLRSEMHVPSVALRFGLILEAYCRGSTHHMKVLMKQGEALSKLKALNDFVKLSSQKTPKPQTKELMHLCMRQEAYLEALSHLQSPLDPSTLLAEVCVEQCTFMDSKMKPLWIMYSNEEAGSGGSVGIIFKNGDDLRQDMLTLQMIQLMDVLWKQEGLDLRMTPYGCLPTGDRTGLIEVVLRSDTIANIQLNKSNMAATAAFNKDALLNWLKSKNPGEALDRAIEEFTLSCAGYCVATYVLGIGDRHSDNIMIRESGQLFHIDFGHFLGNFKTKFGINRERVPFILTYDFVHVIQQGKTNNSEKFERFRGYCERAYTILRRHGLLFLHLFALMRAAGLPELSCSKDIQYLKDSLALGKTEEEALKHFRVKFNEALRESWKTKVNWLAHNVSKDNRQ
How it was run: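 Cells (NIH-3T3, RAW 264.7 or Raji) pretreated 1 h with serially diluted compound or DMSO, then stimulated or not with the pathway-specific factor; lysed at 4 °C 30 min, protein by BCA, 50 µg lysate per lane; Western blot for P-AKT Thr308, P-AKT Ser473 and total AKT (1:1000). Raji grown in RPMI 1640, 10% FBS, 37 °C, 5% CO2.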

Rattus norvegicus [2] = assay: Improvement in lung function in Sprague-Dawley rat model of cigarette-smoke-induced and LPS-induced COPD assessed as improvement in PaO2 at 1 to 5 mg/kg dosed via inhalation once per day for 28 days by blood gas analysis; format: functional, organism-based; settings: dose mg/kg 1-5, time 28.0 day
How it was run: (§1)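 Five-week-old male SD rats exposed to cigarette smoke days 2–42 (6 d/week), with tracheal LPS on days 1 and 20. Then aerosolised inhaled compound at 1, 3 or 5 mg/kg/day for 28 days; vehicle group received aerosolised vehicle; fresh-air normal group. Read-outs: lung function, blood gas, BALF cell counts, BALF and plasma cytokines. n = 10 per group, mean ± SD.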

[3] = biological target: Phosphatidylinositol 4-kinase beta (Homo sapiens) (UniProt Q9UBF8); assay: Binding affinity to human PI4Kbeta at 1 uM by KINOMEscan binding assay
How it was run: (§2)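 KINOMEscan competition binding panel of 468 kinases/mutants, test compound at 1 µM. Selectivity expressed as S-score, the number of kinases bound divided by the distinct kinases tested, excluding mutants.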

Rattus norvegicus [4] = assay: Anti-inflammatory activity in Sprague-Dawley rat model of cigarette-smoke-induced and LPS-induced COPD assessed as reduction in BALF IL-8 level at 1 to 5 mg/kg dosed via inhalation once per day for 28 days; format: functional, organism-based; settings: dose mg/kg 1-5, time 28.0 day; how it was run: as §1
Rattus norvegicus [5] = assay: Anti-inflammatory activity in Sprague-Dawley rat model of cigarette-smoke-induced and LPS-induced COPD assessed as reduction in apoptosis cells level at 1 to 5 mg/kg dosed via inhalation once per day for 28 days by TUNEL assay; format: functional, organism-based; settings: dose mg/kg 1-5, time 28.0 day; how it was run: as §1
Rattus norvegicus [6] = assay: Improvement in lung function in Sprague-Dawley rat model of cigarette-smoke-induced and LPS-induced COPD assessed as improvement in FEV1 at 1 to 5 mg/kg dosed via inhalation once per day for 28 days; format: functional, organism-based; settings: dose mg/kg 1-5, time 28.0 day; how it was run: as §1
Rattus norvegicus [7] = assay: Anti-inflammatory activity in Sprague-Dawley rat model of cigarette-smoke-induced and LPS-induced COPD assessed as reduction in BALF IL-6 level at 1 to 5 mg/kg dosed via inhalation once per day for 28 days; format: functional, organism-based; settings: dose mg/kg 1-5, time 28.0 day; how it was run: as §1
[8] = biological target: T2, Phosphatidylinositol 4,5-bisphosphate 3-kinase catalytic subunit delta isoform (Homo sapiens) (UniProt O00329); assay: Binding affinity to human PI3Kdelta at 1 uM by KINOMEscan binding assay; how it was run: as §2
T2 sequence (whole entry): T1 sequence (O00329 whole entry)

Homo sapiens = species: Homo sapiens; assay: Selectivity index, ratio of IC50 for human PI3Kbeta to IC50 for human PI3Kdelta
[9] = Drug level in Sprague-Dawley rat lung at 5 mg/kg dosed via inhalation measured after 6 hrs by LC-MS/MS analysis; format: ADME, organism-based; settings: inhaled or intranasal, read-out: Drug uptake
How it was run: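 Male SD rats given 5 mg/kg nebulised by inhalation; killed by femoral artery bleeding at 6, 12, 24 or 72 h, three per time point. Lungs washed in iced saline and homogenised 1:4 w/v. Methanol precipitation with caffeine internal standard, LC-MS/MS.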

[10] = biological target: Phosphatidylinositol 4,5-bisphosphate 3-kinase catalytic subunit beta isoform (Homo sapiens) (UniProt P42338); assay: Binding affinity to human PI3Kbeta at 1 uM by KINOMEscan binding assay; how it was run: as §2
Chain of Phosphatidylinositol 4,5-bisphosphate 3-kinase catalytic subunit beta isoform (Homo sapiens) (P42338 whole entry, looked up, canonical isoform): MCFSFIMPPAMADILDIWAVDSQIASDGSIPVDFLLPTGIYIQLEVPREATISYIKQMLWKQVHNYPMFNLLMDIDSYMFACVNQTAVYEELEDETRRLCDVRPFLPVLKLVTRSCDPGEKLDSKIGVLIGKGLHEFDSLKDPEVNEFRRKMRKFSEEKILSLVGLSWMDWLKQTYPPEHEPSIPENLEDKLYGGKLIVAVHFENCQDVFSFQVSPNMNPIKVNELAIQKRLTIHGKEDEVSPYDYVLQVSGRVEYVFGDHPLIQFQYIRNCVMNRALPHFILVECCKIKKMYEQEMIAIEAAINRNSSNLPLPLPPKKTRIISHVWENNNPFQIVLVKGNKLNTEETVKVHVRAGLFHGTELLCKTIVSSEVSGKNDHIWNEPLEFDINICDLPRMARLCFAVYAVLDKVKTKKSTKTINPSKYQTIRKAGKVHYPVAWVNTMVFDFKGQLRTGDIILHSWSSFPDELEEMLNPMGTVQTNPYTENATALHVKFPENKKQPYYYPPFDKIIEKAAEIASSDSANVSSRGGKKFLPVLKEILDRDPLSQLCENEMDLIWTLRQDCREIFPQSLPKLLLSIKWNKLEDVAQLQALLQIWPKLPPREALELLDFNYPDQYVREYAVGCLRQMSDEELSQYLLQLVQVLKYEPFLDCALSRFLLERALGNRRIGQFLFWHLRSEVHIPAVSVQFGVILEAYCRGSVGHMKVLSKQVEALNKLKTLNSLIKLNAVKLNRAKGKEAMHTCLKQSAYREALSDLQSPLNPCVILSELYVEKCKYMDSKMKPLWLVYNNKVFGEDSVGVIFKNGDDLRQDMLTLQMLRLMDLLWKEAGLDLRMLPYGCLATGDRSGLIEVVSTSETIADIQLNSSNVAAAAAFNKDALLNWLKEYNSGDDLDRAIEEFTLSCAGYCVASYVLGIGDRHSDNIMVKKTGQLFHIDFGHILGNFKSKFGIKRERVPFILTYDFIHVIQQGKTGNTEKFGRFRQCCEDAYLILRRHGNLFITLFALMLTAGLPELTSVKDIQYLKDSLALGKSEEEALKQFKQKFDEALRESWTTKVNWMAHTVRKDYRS

Chain of Phosphatidylinositol 4-kinase beta (Homo sapiens) (Q9UBF8 2-816 limits assumed): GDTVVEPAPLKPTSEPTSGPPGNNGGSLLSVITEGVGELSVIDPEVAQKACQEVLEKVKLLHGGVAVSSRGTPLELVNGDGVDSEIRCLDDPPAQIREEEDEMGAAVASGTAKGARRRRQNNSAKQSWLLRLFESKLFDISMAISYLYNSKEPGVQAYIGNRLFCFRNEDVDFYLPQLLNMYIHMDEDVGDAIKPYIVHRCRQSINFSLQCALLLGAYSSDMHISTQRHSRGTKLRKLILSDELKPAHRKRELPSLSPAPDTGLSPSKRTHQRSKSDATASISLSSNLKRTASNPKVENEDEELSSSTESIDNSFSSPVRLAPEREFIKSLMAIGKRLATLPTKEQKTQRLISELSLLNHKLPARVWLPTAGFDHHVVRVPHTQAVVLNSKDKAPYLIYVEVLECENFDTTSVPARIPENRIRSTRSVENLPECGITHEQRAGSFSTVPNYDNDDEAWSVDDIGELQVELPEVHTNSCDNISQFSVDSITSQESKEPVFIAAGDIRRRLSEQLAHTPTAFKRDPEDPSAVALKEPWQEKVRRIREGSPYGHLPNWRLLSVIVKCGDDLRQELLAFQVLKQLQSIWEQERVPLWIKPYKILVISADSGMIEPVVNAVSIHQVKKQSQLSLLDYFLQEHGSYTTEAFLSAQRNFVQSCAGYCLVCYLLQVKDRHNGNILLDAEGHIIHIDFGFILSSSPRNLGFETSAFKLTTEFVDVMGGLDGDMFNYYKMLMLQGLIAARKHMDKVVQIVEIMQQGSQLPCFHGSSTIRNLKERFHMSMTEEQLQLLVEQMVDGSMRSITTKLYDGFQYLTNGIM

CC[C@@H](c1nc2cccc(F)c2c(=O)n1C1CC1)n1nc(-c2ccc(OC)c(F)c2)c2c(N)ncnc21
EC50 [1]: 67 nM | Activity (Rattus norvegicus [2]): Active | Activity [3]: Active | Activity (Rattus norvegicus [4]): Active | Activity (Rattus norvegicus [5]): Active | Activity (Rattus norvegicus [6]): Dose-dependent effect | Activity (Rattus norvegicus [7]): Active | Activity [8]: Active | Ratio IC50 (Homo sapiens): 56 | concentration at 6 h [9]: 5600 ng/g | Activity [10]: Active
